Measured values of several laboratories.
pIC50: −log10 of the molar value. Converted amounts (≈) assume the structure as drawn.

CC(=O)C1=NN(c2ccccc2)C(=C(C#N)C(=O)c2ccc(Nc3cnccn3)cc2)S1  MIC (Salmonella enterica; microbial growth, broth dilution; ATCC13076 TYPHIMURIUM): 100 µg/mL (≈ 227 µM)
COc1ccccc1CNc1ccc(C(=O)O)cc1  pIC50 (NCI-H69; cell growth or viability, resazurin; 72 h): < 4.00
CCCS(=O)(=O)Oc1ccc(C=NNC(=O)CSc2nc3ccc(Cl)cc3c(=O)n2-c2ccccc2)cc1OC  inhibition zone (Bacillus cereus; microbial growth, well diffusion; 20 µg/mL): 2 mm
COc1cccc(CNc2ccc(C(=O)O)cc2)c1  pIC50 (NCI-H69; cell growth or viability, resazurin; 72 h): < 4.00
Nc1ccc(S(=O)(=O)Nc2ncccn2)cc1  inhibition zone (Bacillus cereus; microbial growth, well diffusion; 20 µg/mL): 3 mm
CC(C)(C)c1cc(NC(=O)Nc2ccc(-c3cn4c(n3)sc3cc(OCCN5CCOCC5)ccc34)cc2)no1  GI50 (BJ; cell growth or viability; 72 h): > 10 µM
CN(C)c1ccc(CNc2ccc(C(=O)O)cc2)cc1  pIC50 (NCI-H69; cell growth or viability, resazurin; 72 h): < 4.00
CC(C)c1ccc(/C=C2\N=C(SCC(=O)O)N(c3ccccc3)C2=O)cc1  MIC (Bacillus cereus; microbial growth, broth dilution; ATCC14579): 12 µg/mL (≈ 31.5 µM)
CN(C)CCNC(=O)c1ccc(-c2nc3ccc4[nH]ncc4c3c3c2CCCCC3)cc1  GI50 (BJ; cell growth or viability; 72 h): 8.63 µM
O=C(O)c1cn(C2CC2)c2cc(N3CCNCC3)c(F)cc2c1=O  inhibition zone (Bacillus cereus; microbial growth, well diffusion; 20 µg/mL): 5 mm
CN(C)CCNC(=O)c1ccc(-c2nc3ccc4[nH]ncc4c3c3c2CCCCC3)c(F)c1  GI50 (BJ; cell growth or viability; 72 h): 6.58 µM
COc1ccc(-n2nc(C(=O)c3ccc(Nc4cnccn4)cc3)sc2=N)cc1  MIC (Salmonella enterica; microbial growth, broth dilution; ATCC13076 TYPHIMURIUM): 50 µg/mL (≈ 124 µM)
Cc1n[nH]c2ccc3nc(-c4ccc(C(=O)NCCN(C)C)cc4)c4c(c3c12)CCCCC4  GI50 (BJ; cell growth or viability; 72 h): > 10 µM
COc1ccc(C=NNC(=O)CSc2nc3c(C)cccc3c(=O)n2-c2ccccc2)cc1OS(C)(=O)=O  inhibition zone (Salmonella enterica; microbial growth, well diffusion; TYPHIMURIUM; 20 µg/mL): 3 mm
CC(=O)OCC1=C(C(=O)O)N2C(=O)[C@@H](NC(=O)Cc3cccs3)[C@H]2SC1  MIC (Salmonella enterica; microbial growth, broth dilution; ATCC13076 TYPHIMURIUM): 3.12 µg/mL (≈ 7.88 µM)
CN(C)CCNC(=O)c1ccc(-c2nc3ccc4[nH]ncc4c3c3c2CCCC3)c(F)c1  GI50 (BJ; cell growth or viability; 72 h): 9.72 µM
CCS(=O)(=O)Oc1ccc(C=NNC(=O)CSc2nc3ccc(Cl)cc3c(=O)n2-c2ccccc2)cc1  inhibition zone (Bacillus cereus; microbial growth, well diffusion; 20 µg/mL): 2 mm
N=c1sc(C(=O)c2ccc(Nc3cnccn3)cc2)nn1-c1ccc([N+](=O)[O-])cc1  MIC (Salmonella enterica; microbial growth, broth dilution; ATCC13076 TYPHIMURIUM): 6.25 µg/mL (≈ 14.9 µM)
